Series [1] concerns the target T1, Human immunodeficiency virus type 1 integrase (Human immunodeficiency virus 1, UniProt Q7ZJM1). Description: (§1) Inhibition of recombinant HIV1 integrase 3'-end processing activity. The essentials: (§2)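 Recombinant HIV-1 integrase with a 21 bp duplex substrate, 5'-[32P]-labelled. 3'-processing read as release of the terminal dinucleotide; strand transfer read as DNA products longer than the starting substrate. Products resolved by PAGE. IC50 given as mean and standard deviation of at least three independent experiments.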

The target in series [2] is T1, Human immunodeficiency virus type 1 integrase. The series is described as follows: (§3) Inhibition of recombinant HIV1 integrase strand transfer activity. The essentials:
as §2

The nature of series [3]: Cytotoxicity against MT2 cells. The settings on record: human. The class given is cell-based.
The target in series [4] is Human immunodeficiency virus type 1 integrase (Human immunodeficiency virus 1) (UniProt Q7ZJM1). The description is as §1. The essentials: as §2
Series [5] shares this target. The series is described as §3. In short, it runs like this:
as §2

Series [6] concerns the target T1, Human immunodeficiency virus type 1 integrase. The series is described as follows: Inhibition of recombinant HIV1 integrase mediated-disintegration activity. The essentials: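 Reverse of strand transfer, run with recombinant HIV-1 integrase on a Y-oligomer substrate carrying a 5'-[32P] label. Cleavage of the 34-mer strand releases a radiolabelled 19-bp oligonucleotide, which was detected by PAGE after reactions over a range of drug concentrations. IC50 derived from the gel analysis.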

Active and inactive are the calls of the source. The calls are words filed in the database; no cut-off is given here.

Chain of Human immunodeficiency virus type 1 integrase (Human immunodeficiency virus 1) (Q7ZJM1 as listed by the source): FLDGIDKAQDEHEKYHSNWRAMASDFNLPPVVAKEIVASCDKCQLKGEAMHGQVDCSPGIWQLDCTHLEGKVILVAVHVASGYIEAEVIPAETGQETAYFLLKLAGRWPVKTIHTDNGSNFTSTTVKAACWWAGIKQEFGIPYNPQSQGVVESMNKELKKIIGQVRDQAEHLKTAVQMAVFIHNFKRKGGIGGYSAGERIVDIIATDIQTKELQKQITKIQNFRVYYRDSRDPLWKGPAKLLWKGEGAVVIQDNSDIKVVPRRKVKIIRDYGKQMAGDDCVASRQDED
T1 sequence (Q7ZJM1 whole entry): as the sequence (Q7ZJM1 as listed by the source) above

Turning to `COc1ccc([C@@H]2CC(=O)C[C@H](c3ccco3)C23C(=O)OC(C)(C)OC3=O)cc1`, the results for the IC50 in series [1] and in series [2] were 130 µM and 36.3 µM, respectively. For the same compound, the CC50 in series [3] was above 111 µM.
On to `CCOC(=O)C1=C(O)CCC2(C(=O)OC(C)(C)OC2=O)[C@H]1c1ccccc1OC`, for which the result in series [4] was inactive. Further, in series [2], the IC50 is 281 µM. In series [3], the CC50 was above 111 µM.
As for `COc1ccc([C@@H]2CC(=O)C[C@H](c3ccccc3OC)C23C(=O)OC(C)(C)OC3=O)cc1O`, the result in series [4] and in series [5] was inactive. In series [3], this compound gave a cytotoxic concentration (CC50) above 111 µM.
Turning to `COc1ccc([C@@H]2CC(=O)C[C@H](c3ccco3)C23C(=O)OC(C)(C)OC3=O)cc1O`, the outcome in series [4] and in series [5] was inactive. In addition, the CC50 in series [3] is above 111 µM.
Turning to `COc1ccc([C@@H]2CC(=O)C[C@H](c3ccco3)C23C(=O)OC(C)(C)OC3=O)c(C)c1`, the result in series [4] and in series [5] was inactive. The CC50 in series [3] is above 111 µM.
With `CC1(C)OC(=O)C2(C(=O)O1)[C@@H](c1ccco1)CC(=O)C[C@H]2c1ccccc1Cl`, the result in series [4] and in series [5] was inactive. The compound further came in with a CC50 in series [3] above 111 µM.
Consider `COc1ccc([C@@H]2CC(=O)C[C@H](c3ccco3)C23C(=O)OC(C)(C)OC3=O)cc1OC`, for which the IC50 in series [1] was 111 µM; in series [2], 91.5 µM. Further, the CC50 in series [3] is above 111 µM.
Regarding `CC1(C)OC(=O)C2(C(=O)O1)[C@@H](c1ccco1)CC(=O)C[C@H]2c1c[nH]c2ccccc12`, the IC50 in series [1] is 11.1 µM; in series [2] it was 9.6 µM; in series [6] it was 19.2 µM. Also, the CC50 in series [3] was above 111 µM.
The like results for `CCOC(=O)C1=C(O)CCC2(C(=O)OC(C)(C)OC2=O)[C@H]1c1ccco1` were, in that order, 67.8 µM, 43.8 µM, 213 µM and above 111 µM.
Consider `COc1cccc([C@@H]2CC(=O)C[C@H](c3ccco3)C23C(=O)OC(C)(C)OC3=O)c1OC`, for which the IC50 worked out at 44.8 µM in series [1] and 44.2 µM in series [2]. Besides, the half-maximal cytotoxic concentration (CC50) in series [3] was above 111 µM.
Turning to `COc1ccc([C@H]2CC(=O)CCC23C(=O)OC(C)(C)OC3=O)cc1`, the results for the IC50 in series [1] and in series [2] were 142 µM and 97.5 µM, respectively. In series [3], this compound returned a cytotoxic concentration (CC50) above 111 µM.
Consider `CC1(C)OC(=O)C2(C(=O)O1)[C@@H](c1ccco1)CC(=O)C[C@H]2c1ccccc1`, for which the IC50 in series [1] was 141 µM; in series [2], 132 µM. Also, in series [3], the CC50 was above 111 µM.
In the case of `CC1(C)OC(=O)C2(C(=O)O1)[C@@H](c1ccco1)CC(=O)C[C@H]2c1ccco1`, the IC50 in series [1] was 32.9 µM; in series [2], 17.6 µM; in series [6], 81.4 µM. Further, in series [3], the CC50 was above 111 µM.
For the compound `CC1(C)OC(=O)C2(C(=O)O1)[C@@H](c1ccco1)CC(=O)C[C@H]2c1ccc(Br)cc1`, the outcome in series [4] and in series [5] was inactive. The compound also registered a CC50 in series [3] above 111 µM.
As for `CC1(C)OC(=O)C2(C(=O)O1)[C@@H](c1ccco1)CC(=O)C[C@H]2c1ccc(F)cc1`, the result in series [4] and in series [5] was inactive. For the same compound, the CC50 in series [3] was above 111 µM.

In general, IC50 refers to the point on the concentration scale where inhibition reaches its midpoint. What is called CC50 is the concentration giving 50% cytotoxicity.

The values are drawn from ChEMBL document CHEMBL1139079, “Synthesis and HIV-1 integrase inhibitory activity of spiroundecane(ene) derivatives” (Bioorg Med Chem Lett, 2007).
